Rows were chosen to be rich in hits. Some 2.3% of all compounds tested hit in one or more screens of this group.
TAAR1 ag: human TAAR1 agonism. activation, % at 3 µM. actives 0.99% (n = 360,000). Q96RJ0. CHO RD-HGA16 TAAR1, Fluo-8 calcium fluorescence; vehicle wells 0%, saturating PEA agonist 100%;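 active = activation above the mean activation of all test compounds in the run plus 3 SD, cut at about 38% in these data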
Target sequence (Q96RJ0 whole entry, looked up): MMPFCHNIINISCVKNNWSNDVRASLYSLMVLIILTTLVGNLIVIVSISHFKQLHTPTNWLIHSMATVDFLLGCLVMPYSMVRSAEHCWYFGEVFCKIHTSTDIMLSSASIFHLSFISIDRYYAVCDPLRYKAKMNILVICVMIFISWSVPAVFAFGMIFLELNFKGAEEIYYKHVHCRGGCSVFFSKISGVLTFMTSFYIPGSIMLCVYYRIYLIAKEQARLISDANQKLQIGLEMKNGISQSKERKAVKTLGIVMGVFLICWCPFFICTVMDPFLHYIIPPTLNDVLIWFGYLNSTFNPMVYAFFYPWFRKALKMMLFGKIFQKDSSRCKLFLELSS
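System: CHO-derived RD-HGA16 cells with stable Gα16 and human TAAR1 / Times: 17-24 h plating, Fluo-8 75 min 37 °C, 30 min RT / Technique: calcium-sensitive Fluo-8 signal, excitation 470-495, emission 515-575 nm / Measure: % activation relative to PEA EC100 response / Benchmarks: DMSO and PEA EC100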
TAAR1 antagonist: human TAAR1 antagonism; Q96RJ0; CHO RD-HGA16 TAAR1, Fluo-8 calcium fluorescence, antagonist; inhibition, % at 3 µM; actives 1.5% (n = 360,000); AID 624466;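 active = inhibition above a per-plate cutoff, the mean inhibition of test compounds on that plate plus 3 SD, cut at about 49% in these data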
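Material: RD-HGA16 CHO cells with stable hTAAR1 and Gα16; Dosing: single nominal final test compound concentration of 3 µM; Schedule: seeding 17-24 h prior, 75-min 37 °C, 30-min RT dye loading; Detection: kinetic Fluo-8 calcium fluorescence measurement; Measure: % inhibition from peak post-agonist over basal fluorescence ratio; Benchmarks: vehicle and agonist controls.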
OXTR potentiator: potentiates the human oxytocin receptor response | P30559 | CHO-OTR cells, Fluo-8 calcium fluorescence, potentiator mode; 0% = oxytocin EC15, 100% = EC100 | activation, % at 3 µM | actives 0.061% (n = 320,000) | AID 2445;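 active = activation above that plate's cutoff, the mean activation of tested compounds plus 3 SD, cut at about 6.6% in these data, passing the limit was not always enough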
Target sequence (P30559 whole entry, looked up): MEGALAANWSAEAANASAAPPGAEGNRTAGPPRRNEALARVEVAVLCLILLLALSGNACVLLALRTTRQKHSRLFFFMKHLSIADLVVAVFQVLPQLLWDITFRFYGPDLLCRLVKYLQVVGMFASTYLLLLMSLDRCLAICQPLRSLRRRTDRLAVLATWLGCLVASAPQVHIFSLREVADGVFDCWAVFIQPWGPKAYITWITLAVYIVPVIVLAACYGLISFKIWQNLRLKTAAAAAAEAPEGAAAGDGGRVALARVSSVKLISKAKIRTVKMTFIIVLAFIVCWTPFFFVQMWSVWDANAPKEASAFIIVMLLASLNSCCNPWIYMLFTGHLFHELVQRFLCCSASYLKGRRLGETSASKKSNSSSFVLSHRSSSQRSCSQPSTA
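assay system = CHO-OTR cells, human receptor | schedule = compound 6 min at room temperature before oxytocin, 100 s read | detection = Fluo-8 intracellular calcium fluorescence, ex 470-495, em 515-575 nm | evaluation = normalized max/min fluorescence ratio, % activation | control set = EC15 oxytocin alone as 0%, 75 nM oxytocin (EC100) as 100%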
V1R ag counter: counter-screen for oxytocin receptor agonists: human V1a receptor agonists; CHO-V1R cells, Fluo-8 calcium fluorescence, agonist mode; 0% DMSO, 100% 3 nM vasopressin; activation, % at 3 µM; actives 0.25% (n = 320,000); AID 2797;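 active = activation above the mean activation of all tested compounds plus 3 SD, per screening run, cut at about 20% in these data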;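 also: signal is peak over basal fluorescence ratio across a 100 second FLIPR read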
OXTR ag: human OXTR agonism; P30559; CHO-OTR cells, Fluo-8 calcium fluorescence; normalized: DMSO 0%, oxytocin 100%; activation, % at 3 µM; actives 0.32% (n = 320,000); AID 2435;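 active = activation above the mean of all tested compounds plus 3 SD, cutoff set per screening run, cut at about 20% in these data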;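 also: peak over basal fluorescence ratio from a 100 s FLIPR kinetic read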
nonsel antag count: nonselective antagonist in TAAR1 antagonist counter-screen; counterscreen cell line, calcium fluorescence, antagonist mode; shares compounds with TAAR1 antagonist; actives 77% (n = 2,400); inhibition, % at 3 µM; in the data active = inhibition above about 22%;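 also: CHO-Ga16 host cells stimulated with ATP at an EC80 level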
TAAR1 ant conf: confirmation of human TAAR1 antagonists; shares compounds with TAAR1 antagonist; TAAR1-expressing cells, fluorescence antagonist read-out; inhibition, % at 3 µM; actives 40% (n = 2,400); in the data active = inhibition above about 49%;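 also: CHO-Ga16 host cells challenged with agonist PEA near its EC80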
Ga16 ag counter: counter-screen for TAAR1 antagonists: nonselective Ga16 agonists. shares compounds with TAAR1 antagonist. Ga16-expressing cells, calcium fluorescence, agonist counterscreen. activation, % at 3 µM. actives 18% (n = 2,400). AID 651953; in the data active = activation above about 12%
TAAR1 ag count: activates human TAAR1 in antagonist counter-screen; shares compounds with TAAR1 antagonist; hTAAR1 cell line, fluorescence activation, agonist mode; activation, % at 3 µM; actives 2% (n = 2,400); AID 651955; in the data active = activation above about 37%;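 also: CHO cells stably expressing TAAR1 with calcium dye readout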
Numbers stand for hits; 0 = inactive; - = no result shown.

SMILES | TAAR1 ag | TAAR1 antagonist | OXTR potentiator | V1R ag counter | OXTR ag | nonsel antag count | TAAR1 ant conf | Ga16 ag counter | TAAR1 ag count
Cc1cccc(NS(=O)(=O)c2ccc(C(=O)N3CCN(c4ccccc4O)CC3)cc2)c1C | 0 | 83 | 0 | 0 | 0 | 38 | 0 | 13 | 0
Cc1ccc(NC(=O)COc2ccccc2)cc1S(=O)(=O)N1CCCCCC1 | 0 | 0 | 0 | 0 | 0 | - | - | - | -
C=CCC[C@@H](Cc1ccc(F)cc1)C(=O)OC[C@H]1CCCN1C(=O)[C@@H](CC=C)CC(=O)N[C@H](CO)Cc1ccccc1 | 0 | 67 | 0 | 0 | 0 | 29 | 53 | 0 | 0
COc1ccc(-c2c(C#Cc3ccsc3)c3cc(-c4ccc5[nH]ccc5c4)ccc3n2C)cc1 | 0 | 0 | 0 | 0 | 0 | - | - | - | -
O=C(Nc1ccc(S(=O)(=O)NCc2ccco2)cc1)c1ccc2ccccc2n1 | 0 | 70 | 0 | 0 | 0 | 38 | 58 | 0 | 0
CCN(CC(=O)Nc1c(F)cccc1F)C(=O)C1CC(=O)N(c2ccccc2OC)C1 (centres undefined) | 0 | 0 | 0 | 0 | 0 | - | - | - | -
CCC(=O)Nc1ccc(N2CCN(C(=O)c3cccs3)CC2)cc1 | 0 | 0 | 0 | 0 | 0 | - | - | - | -
COc1ccc2cc(-c3cc(C(=O)OCC(=O)NC4CCS(=O)(=O)C4)c4ccccc4n3)ccc2c1 (centres undefined) | 0 | 58.9 | 0 | 0 | 0 | 40.9 | 51.4 | 11.8 | 0
COC(=O)c1cc(NC(=O)COC(=O)C2COc3ccccc3O2)cc(C(=O)OC)c1 (centres undefined) | 0 | 72 | 0 | 0 | 0 | 26 | 0 | 0 | 0
COc1cccc(/C=C2\SC(=S)N(CCCC(=O)N3CCCCC3CCO)C2=O)c1 (centres undefined) | 0 | 55 | 0 | 0 | 0 | 29 | 0 | 12 | 0
Fc1ccc(C(CCCn2nnc(-c3cccnc3)n2)c2ccc(F)cc2)cc1 | 0 | 90 | 0 | 0 | 0 | 39 | 58 | 0 | 0
CCc1nc2ccc(C(=O)NCCOc3ccc(OC)cc3)cn2c1N(C)Cc1cccs1 | 0 | 62.4 | - | - | - | 29.2 | 0 | 0 | 0
Cc1ccccc1C(=O)N1CCN(c2ccc(NC(=O)c3ccco3)cc2Cl)CC1 | 0 | 52 | 0 | 0 | 0 | 23 | 0 | 0 | 0
C=CC[C@H](CC(=O)NCCO)C(=O)N[C@H](COC(=O)[C@H](CC=C)CC(=O)OC(C)(C)C)Cc1c[nH]c2ccccc12 | 0 | 49 | 0 | 0 | 0 | 0 | 0 | 0 | 0
COc1ccc(S(=O)(=O)N2CCCCCC2)cc1C(=O)N1CCN(C(C)=O)CC1 | 0 | 0 | - | - | - | - | - | - | -
O=C1CC2c3cc(-c4cc5ccccc5o4)ccc3CCN2C(=O)CN1Cc1ccccc1 (centres undefined) | 0 | 54.0 | - | - | - | 27.3 | 0 | 0 | 0
COC(=O)C1=C(C)N(C)C(=NCc2ccc(OC)cc2)NC1c1ccc(C(F)(F)F)cc1 (centres undefined) | 0 | 0 | - | - | - | - | - | - | -
O=C(Cc1c[nH]c2ccccc12)Nc1ccc(Nc2cccnc2)c(-c2ccc(F)c(F)c2)c1 | 0 | 87 | - | - | - | 42 | 65 | 14 | 0
COC(=O)C1=C(C)N(Cc2ccc(Cl)cc2)C(=S)NC1c1cccc(F)c1 (centres undefined) | 0 | 0 | - | - | - | - | - | - | -
C[C@@H]1COc2cccc(NCCCN3CCOCC3)c2S(=O)(=O)N1 | 0 | 0 | - | - | - | - | - | - | -
O=C(COc1ccccc1Cl)Nc1ccc(N2CCN(C(=O)c3ccccc3)CC2)cc1 | 0 | 69 | 0 | 0 | 0 | 46 | 54 | 15 | 0
CC(C)(C)OC(=O)CNC(=O)c1[nH]cnc1C(=O)NCC(=O)OCc1ccccc1 | 0 | 69.5 | 0 | 0 | 0 | 31.4 | 56.1 | 0 | 0
COc1ccc(CN(C)C(=O)c2ccc(COc3ccccc3)cc2)c(OC)c1 | 0 | 0 | 0 | 0 | 0 | - | - | - | -
Cc1cn([C@H]2C[C@H](O)[C@@H](/C=C/C(=O)NCCc3ccc4ccccc4c3)O2)c(=O)[nH]c1=O | 0 | 0 | - | - | - | - | - | - | -
C=CC[C@@H](Cc1ccc(F)cc1)C(=O)OC[C@H]1CCCN1C(=O)[C@@H](CC=C)CC(=O)N[C@H](CO)Cc1ccccc1 | 0 | 81 | 0 | 0 | 0 | 41 | 0 | 13 | 0
SMILES | TAAR1 ag | TAAR1 antagonist | OXTR potentiator | V1R ag counter | OXTR ag | nonsel antag count | TAAR1 ant conf | Ga16 ag counter | TAAR1 ag count
C[C@H](NC(=O)c1nc[nH]c1C(=O)N[C@@H](CCCCNC(=O)OC(C)(C)C)C(=O)OC(C)(C)C)C(=O)OCc1ccccc1 | 0 | 0 | 0 | 0 | 0 | - | - | - | -
O=C(Nc1nc(-c2ccc3ccccc3c2)cs1)C1CCN(S(=O)(=O)c2cccs2)CC1 | 0 | 103.8 | 0 | 0 | 0 | 0 | 0 | 0 | 0
O=C(NCCCN1CCOCC1)c1ccccc1N1C(=O)[C@@H]2Cc3c([nH]c4ccccc34)C(c3ccc(F)cc3)N2C1=O (some centres undefined) | 0 | 73 | 0 | 0 | 0 | 26 | 0 | 0 | 0
C[C@H](CO)N1C[C@H](C)[C@@H](CN(C)Cc2ccccc2)Oc2c(NC(=O)Cc3ccccc3)cccc2C1=O | 0 | 68.1 | 0 | 0 | 0 | 25.8 | 0 | 0 | 0
Cc1ccccc1OCc1nc2ccccc2c(=O)n1/N=C/c1cn[nH]c1-c1ccccc1 | 0 | 64 | 0 | 0 | 0 | 27 | 56 | 0 | 0
Cc1ccc(S(=O)(=O)N(C)CC(=O)NNC(=O)CCNS(=O)(=O)c2cccc(C)c2)cc1 | 0 | 0 | 0 | 0 | 0 | - | - | - | -
Cn1c(=O)c2c(nc(N/N=C/c3cccs3)n2C)n(C)c1=O | 0 | 0 | 0 | 0 | 0 | - | - | - | -
CSc1ccccc1C(=O)NCc1ccc(C)cc1 | 0 | 103.5 | 0 | 0 | 0 | 0 | 0 | 0 | 0
COc1cc(CNc2cccc3c2S(=O)(=O)N([C@H](C)c2ccccc2)C[C@@H](COCc2ccccc2)O3)cc(OC)c1OC | 0 | 0 | - | - | - | - | - | - | -
Cc1onc(-c2c(Cl)cccc2Cl)c1C(=O)c1c[nH]c(C(=O)NCC2CCCO2)c1 (centres undefined) | 0 | 62 | 0 | 0 | 0 | 32 | 0 | 0 | 0
CS(=O)(=O)N1CCN(c2ccccc2NC(=S)NC(=O)c2ccco2)CC1 | 0 | 49 | 0 | 0 | 0 | 29 | 0 | 0 | 0
